# From ChEMBL document CHEMBL1145150, “Synthesis and biological activity of nitronyl nitroxide containing peptides” (J Med Chem, 2005)
# Residues, ends and D or L forms follow the SMILES beside them.
# Key:
# PC-12 [1] = assay: Free radical scavenging activity of compound (12.5 uM) evaluated against OH in PC12 cells; assay type: functional, cell-based; settings: Rattus norvegicus
# Procedure, shortened: (§1)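 PC12 cells were grown in DMEM with 10% heat-inactivated horse serum, 5% FBS and 1.0 mM pyruvate at 37 °C and 5% CO₂. Cells were seeded at 20 000/well on poly-L-lysine and attached 24 h, then pretreated 1 h with 12.5–200 µM compound. Insults were: NO, 2 mM nitroprusside for 2 h, then 14 h in fresh medium; H₂O₂, 1 mM for 1 h; OH, 1 mM H₂O₂/30 µM Fe(II) for 1 h. Survival was read by MTT.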
# PC-12 [2] = assay: Free radical scavenging activity of compound (12.5 uM) evaluated against nitric oxide in PC12 cells; assay type: functional, cell-based; settings: Rattus norvegicus; procedure, shortened: as §1
# Rattus norvegicus [3] = species on record: Rattus norvegicus; assay: Concentration of compound (1 uM) required to inhibit acetylcholine-induced vasorelaxation of rat aortic strip relative to control; assay type: functional, Aorta
# Oryctolagus cuniculus [4] = species on record: Oryctolagus cuniculus; assay: Effect (0.8 ug) on euglobulin clot lysis time determined using rabbit euglobulin; assay type: functional
# Procedure, shortened: (§2)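 Rabbit plasma was diluted 1:20 in distilled water and precipitated at pH 5.7 with 0.25% acetic acid for 30 min at 4 °C. It was spun at 2000g for 15 min, and the euglobulin pellet was resuspended to the original plasma volume in 50 mM sodium barbiturate buffer (pH 7.8; 1.66 mM CaCl₂, 0.68 mM MgCl₂, 93.96 mM NaCl). Saline, urokinase or test agent was added to the clots, and time to clot lysis was read in a microplate.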
# PC-12 [5] = assay: Free radical scavenging activity of compound (12.5 uM) evaluated against hydrogen peroxide in PC12 cells; assay type: functional, cell-based; settings: Rattus norvegicus; procedure, shortened: as §1
# Rattus norvegicus [6] = assay: Thrombolytic activity (10.0 umol/kg) expressed as the reduction of thrombus mass determined in male wistar rats; assay type: functional
# Procedure, shortened: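 Male Wistar rats (200–300 g) were anesthetized with pentobarbital sodium (80.0 mg/kg i.p.). A steel helix was left for 15 min in 1.0 mL of carotid blood, then weighed. It was placed in a heparin-filled (50 IU/mL) polyethylene shunt into the left jugular vein. Heparin and then the test agent were injected through the shunt. Blood circulated 90 min, the helix was reweighed, and thrombus mass reduction was recorded (ANOVA).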
# Oryctolagus cuniculus [7] = species on record: Oryctolagus cuniculus; assay: Fibrinolytic activity (0.8 ug) determined in fibrinogen-agarose mixture coagulated with […] of thrombin; assay type: functional
# Procedure, shortened: (§3)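 Plates were cast from equal volumes of 0.3% rabbit fibrinogen and 0.95% agarose, both in 50 mM sodium barbiturate buffer (pH 7.8), clotted with thrombin (100 IU/mL) and held 30 min at 4 °C. Wells 5 mm across were punched and loaded with 30 µL of saline, urokinase or test agent. Fibrinolysis was expressed as lysis area.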
# Oryctolagus cuniculus [8] = species on record: Oryctolagus cuniculus; assay: Effect (1.4 ug) on euglobulin clot lysis time determined using rabbit euglobulin; assay type: functional; procedure, shortened: as §2
# Oryctolagus cuniculus [9] = species on record: Oryctolagus cuniculus; assay: Fibrinolytic activity (1.4 ug) determined in fibrinogen-agarose mixture coagulated with […] of thrombin; assay type: functional; procedure, shortened: as §3
# Rattus norvegicus [10] = species on record: Rattus norvegicus; assay: Concentration of compound (1 umol/L) required to inhibit acetylcholine-induced vasorelaxation of rat aortic strip relative to control; assay type: functional, Aorta
# Oryctolagus cuniculus [11] = species on record: Oryctolagus cuniculus; assay: Effect (1.3 ug) on euglobulin clot lysis time determined using rabbit euglobulin; assay type: functional; procedure, shortened: as §2
# Oryctolagus cuniculus [12] = species on record: Oryctolagus cuniculus; assay: Fibrinolytic activity (1.3 ug) determined in fibrinogen-agarose mixture coagulated with […] of thrombin; assay type: functional; procedure, shortened: as §3
# Oryctolagus cuniculus [13] = species on record: Oryctolagus cuniculus; assay: Fibrinolytic activity (1.5 ug) determined in fibrinogen-agarose mixture coagulated with […] of thrombin; assay type: functional; procedure, shortened: as §3
# Oryctolagus cuniculus [14] = species on record: Oryctolagus cuniculus; assay: Effect (1.5 ug) on euglobulin clot lysis time determined using rabbit euglobulin; assay type: functional; procedure, shortened: as §2
smiles,measurement,setting,value
CC1(C)N(O)C(c2ccc(OCC(=O)O)cc2)=[N+]([O-])C1(C)C,EC50,PC-12 [1],99.9 µM
same,EC50,PC-12 [2],91.2 µM
same,Inhibition,Rattus norvegicus [3],99.2%
same,ECLT,Oryctolagus cuniculus [4],218.56 min
same,EC50,PC-12 [5],30.2 µM
same,Reduction,Rattus norvegicus [6],15.89 mg
same,Lysis area,Oryctolagus cuniculus [7],23.96 mm.mm
C[C@H](N)C(=O)N[C@@H](CCCN=C(N)N)C(=O)N1CCC[C@H]1C(=O)N[C@@H](C)C(=O)N[C@@H](CCCCN)C(=O)O (H-ARPAK-OH),ECLT,Oryctolagus cuniculus [8],96.38 min
same,Lysis area,Oryctolagus cuniculus [9],212.78 mm.mm
same,Reduction,Rattus norvegicus [6],18.54 mg
same,Inhibition,Rattus norvegicus [10],9.5%
C[C@H](NC(=O)[C@@H]1CCCN1C(=O)[C@H](CCCN=C(N)N)NC(=O)CN)C(=O)N[C@@H](CCCCN)C(=O)O (H-GRPAK-OH),ECLT,Oryctolagus cuniculus [11],91.09 min
same,Lysis area,Oryctolagus cuniculus [12],230.54 mm.mm
same,Reduction,Rattus norvegicus [6],25.82 mg
same,Inhibition,Rattus norvegicus [10],9.2%
C[C@H](NC(=O)[C@@H]1CCCN1C(=O)[C@H](CCCN=C(N)N)NC(=O)[C@@H](N)CCC(N)=O)C(=O)N[C@@H](CCCCN)C(=O)O (H-QRPAK-OH),Lysis area,Oryctolagus cuniculus [13],223.99 mm.mm
same,ECLT,Oryctolagus cuniculus [14],93.01 min
same,Reduction,Rattus norvegicus [6],21.17 mg
same,Inhibition,Rattus norvegicus [10],8.9%
